Converted amounts (≈) assume the structure as drawn.
Tests used:
Dipeptidyl peptidase 1 [1] = molecular target: T1, Dipeptidyl peptidase 1 (Homo sapiens, UniProt P53634); assay: Inhibition of DPP1 in human U937 cells using Gly-Phe-AFC as substrate preincubated for 60 mins followed by substrate addition by fluorescence assay; assay type: cell-based, U-937
physchem [2] = details: octanol/water, pH 7.4
Dipeptidyl peptidase 1 [3] = molecular target: T1, Dipeptidyl peptidase 1; assay: Inhibition of human recombinant DPP1 using Gly-Arg-AMC as substrate preincubated for 30 mins followed by substrate addition by fluorometric assay
Outline: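 Isolated human recombinant DPP1 was run in a fluorometric assay in piperazine-based buffer. Compound was pre-incubated with enzyme for 30 min at rt, then Gly-Arg-AMC dipeptide substrate was added. Data were curve-fitted to give pIC50, as the mean of at least two experiments.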

[4] = Propionaldehyde reactivity assessed as half life of the compound at pH 7.4 by LC-UV method; assay type: physicochemical
[5] = Protein binding in human plasma at 10 uM after 6 hrs by LC-MS/MS method; assay type: ADME, cell-free; details: read-out: PPB (converted)
[6] = Intrinsic clearance in human liver microsomes at 1 uM after 5 to 40 mins by LC-MS/MS method; assay type: ADME; details: read-out: CLH
[7] = Intrinsic clearance in rat hepatocytes assessed per 10^6 cells at 1 uM after 10 to 90 mins by LC-MS/MS method; assay type: ADME, cell-based, Hepatocyte
[8] = Protein binding in rat plasma at 10 uM after 6 hrs by LC-MS/MS method; assay type: ADME, cell-free; details: read-out: PPB (converted)
[9] = Apparent permeability across apical to basolateral side in human Caco2 cells at 10 uM after 1 hr by LC-MS method; details: Caco-2
[10] = Apparent permeability across basolateral to apical side in human Caco2 cells at 10 uM after 1 hr by LC-MS method; details: Caco-2
physchem [11] = details: buffer, pH 7.4

T1 sequence (P53634 25-134 limits assumed): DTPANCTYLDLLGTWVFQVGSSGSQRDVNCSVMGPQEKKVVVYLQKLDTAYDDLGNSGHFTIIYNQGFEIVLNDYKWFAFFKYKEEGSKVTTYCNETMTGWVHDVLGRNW
T1 sequence (P53634 231-394 limits assumed): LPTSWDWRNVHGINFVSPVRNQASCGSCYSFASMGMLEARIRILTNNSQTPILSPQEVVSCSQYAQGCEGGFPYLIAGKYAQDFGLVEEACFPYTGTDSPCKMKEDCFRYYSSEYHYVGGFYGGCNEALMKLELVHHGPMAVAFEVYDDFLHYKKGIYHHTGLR
T1 sequence (P53634 395-463 limits assumed): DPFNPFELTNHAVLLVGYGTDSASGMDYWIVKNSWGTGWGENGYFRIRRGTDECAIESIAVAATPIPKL

| SMILES | IC50 (Dipeptidyl peptidase 1 [1]) | logD at 10 µM (physchem [2]) | IC50 (Dipeptidyl peptidase 1 [3]) | half-life [4] | other results |
| --- | --- | --- | --- | --- | --- |
| CN1C(=O)COc2ccc(-c3ccc(C[C@@H](C#N)NC(=O)[C@@H]4CNCCCO4)cc3)cc21 | 12.6 nM | 1.1 |  |  |  |
| CN1C(=O)C(F)(F)c2ccc(-c3ccc(C[C@@H](C#N)NC(=O)[C@@H]4CNCCCO4)cc3)cc21 | 15.8 nM | 1.4 | 15.8 nM |  |  |
| N#Cc1cccc(-c2ccc(C[C@@H](C#N)NC(=O)C3CCCCC3N)cc2)c1 (stereo not given in full) |  |  | 1000 nM |  |  |
| N#Cc1ccc(-c2ccc(C[C@@H](C#N)NC(=O)[C@@H]3CCCC[C@H]3N)cc2)cc1 | 158 nM |  | 316 nM | > 3000 min |  |
| N#Cc1ccc(-c2ccc(C[C@@H](C#N)NC(=O)C3(N)CCOCC3)cc2)cc1 |  |  |  | < 60 min |  |
| N#Cc1ccc(-c2ccc(C[C@@H](C#N)NC(=O)C3CCCCNC3)cc2)cc1 (mixture of isomers) | 501 nM |  | 1260 nM | > 3000 min |  |
| N#Cc1ccc(-c2ccc(C[C@@H](C#N)NC(=O)[C@H]3CCCC[C@H]3N)cc2)cc1 |  |  | > 10000 nM | > 3000 min |  |
| N#C[C@H](Cc1ccc(-c2ccc3scnc3c2)cc1)NC(=O)[C@@H]1CNCCCO1 |  | 1.5 | 63.1 nM |  |  |
| N#C[C@H](Cc1ccc(-c2ncc(C(F)(F)F)cn2)cc1)NC(=O)[C@@H]1CNCCCO1 | 200 nM | 1.1 | 200 nM |  |  |
| Cn1c(=O)cnc2ccc(-c3ccc(C[C@@H](C#N)NC(=O)[C@@H]4CNCCCO4)cc3)cc21 |  | 0.6 | 25.1 nM |  |  |
| N#Cc1ccc(-c2ccc(C[C@@H](C#N)NC(=O)[C@@H]3CCCC[C@@H]3N)cc2)cc1 | 39.8 nM | 1.6 | 39.8 nM | > 3000 min | fraction unbound at 6 h, 10 µM [5]: 0.07; microsomal CLint at 1 µM [6]: 9.3 µL/min/mg; CLH [7]: < 3.5 µL/min/10^6 cells; fraction unbound at 6 h, 10 µM [8]: 0.12; Papp A→B at 1 h, 10 µM [9]: 11 ×10⁻⁶ cm/s; Papp B→A at 1 h, 10 µM [10]: 36 ×10⁻⁶ cm/s; solubility kinetic at 2 h (physchem [11]): 175 µM (≈ 65.2 µg/mL) |
| N#C[C@H](Cc1ccc(-c2ccc(C(F)(F)F)cc2)cc1)NC(=O)[C@@H]1CNCCCO1 |  | 2.8 | 39.8 nM |  |  |
| Cn1c(=O)ccc2ccc(-c3ccc(C[C@@H](C#N)NC(=O)[C@@H]4CNCCCO4)cc3)cc21 | 12.6 nM | 1.1 | 12.6 nM |  |  |
| N#Cc1ccc(-c2ccc(C[C@@H](C#N)NC(=O)[C@@H]3CCCNC3)cc2)cc1 |  | 0.6 | > 10000 nM |  |  |

From ChEMBL document CHEMBL3856275, “Discovery of Second Generation Reversible Covalent DPP1 Inhibitors Leading to an Oxazepane Amidoacetonitrile Based Clinical Candidate (AZD7986)” (J Med Chem, 2016)
